ChEMBL document CHEMBL2331158, “Isocoumarin derivatives and benzofurans from a sponge-derived Penicillium sp. fungus” (2013)
In brackets after ≈: the same amount, converted by molar mass. Activity calls are given as the source filed them. The calls are words filed in the database; no cut-off is given here.

Assays:
K562 = test: Cytotoxicity against human K562 cells assessed as cell viability after 6 days by MTT assay; format: functional, cell-based
A549 = test: Cytotoxicity against human A549 cells assessed as cell viability after 6 days by MTT assay; format: functional, cell-based
HL-60 = test: Cytotoxicity against human HL60 cells assessed as cell viability after 6 days by MTT assay; format: functional, cell-based
Vibrio parahaemolyticus = test: Antibacterial activity against Vibrio parahaemolyticus ATCC 17802 assessed as growth inhibition after 18 hrs by broth dilution method; format: functional; conditions: ATCC 17802, 18 h
How it was run: (§1)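 Conventional broth dilution assay, run across a panel of nine bacterial strains (Gram-positive and Vibrio species included), with ciprofloxacin as the positive control.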

Staphylococcus aureus = test: Antibacterial activity against Staphylococcus aureus ATCC 27154 assessed as growth inhibition after 18 hrs by broth dilution method; format: functional; conditions: ATCC 27154, 18 h; how it was run: as §1
Staphylococcus = test: Antibacterial activity against Staphylococcus albus ATCC 8799 assessed as growth inhibition after 18 hrs by broth dilution method; format: functional; conditions: ATCC 8799, 18 h; how it was run: as §1
Bacillus cereus = test: Antibacterial activity against Bacillus cereus ACCC 11077 assessed as growth inhibition after 18 hrs by broth dilution method; conditions: ACCC 11077, 18 h

MIC (Staphylococcus aureus) [µM]	MIC (Staphylococcus) [µM]	MIC (Bacillus cereus) [µM]	SMILES	Activity (K562)	Activity (A549)	Activity (HL-60)	MIC (Vibrio parahaemolyticus) [µM]
12.5 (≈ 2.98 µg/mL)	> 25	6.25 (≈ 1.49 µg/mL)	CC(O)c1coc(=O)c2c(O)cc(O)c(O)c12 (stereo not given)	inactive	inactive	inactive	6.25 (≈ 1.49 µg/mL)
> 25	12.5 (≈ 3.1 µg/mL)	> 25	CC(=O)CCC[C@@H]1Cc2cccc(O)c2C(=O)O1 [ASPERGILLUMARIN A]	inactive	inactive	inactive	> 25
> 25	12.5 (≈ 3.13 µg/mL)	> 25	C[C@H](O)CCC[C@@H]1Cc2cccc(O)c2C(=O)O1 [ASPERGILLUMARIN B]	inactive	inactive	inactive	> 25
0.16 (≈ 0.053 µg/mL)	0.312 (≈ 0.103 µg/mL)	0.625 (≈ 0.207 µg/mL)	O=C(O)c1cn(C2CC2)c2cc(N3CCNCC3)c(F)cc2c1=O [CIPROFLOXACIN]				0.16 (≈ 0.053 µg/mL)
25 (≈ 5.21 µg/mL)	3.13 (≈ 0.652 µg/mL)	12.5 (≈ 2.6 µg/mL)	COc1cc(O)cc2c(CO)c(C)oc12 [PENICIFURAN A]	inactive	inactive	inactive	25 (≈ 5.21 µg/mL)
> 25	12.5 (≈ 3.13 µg/mL)	> 25	COc1cc(O)cc2c(COC(C)=O)c(C)oc12 [PENICIFURAN B]	inactive	inactive	inactive	> 25
12.5 (≈ 2.4 µg/mL)	25 (≈ 4.8 µg/mL)	12.5 (≈ 2.4 µg/mL)	Cc1oc2c(O)cc(O)cc2c1C=O [PENICIFURAN C]	inactive	inactive	inactive	> 25
> 25	25 (≈ 4.8 µg/mL)	25 (≈ 4.8 µg/mL)	CC(=O)c1coc2c(O)cc(O)cc12 [PENICIFURAN D]	inactive	inactive	inactive	25 (≈ 4.8 µg/mL)
12.5 (≈ 2.98 µg/mL)	> 25	> 25	O=c1oc(CO)c(CO)c2cc(O)cc(O)c12 [PENICIMARIN F]	inactive	inactive	inactive	> 25
